According to the EternaBench riboswitch data:

System: MS2 coat protein
Experiment: apparent Kd, MS2 coat protein; higher = weaker binding; RNA-MaP array; FMN 200 µM where present
How it was run: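 The apparent Kd comes from binding curves fitted cluster by cluster, filtered, and summarised as a median. Those curves followed SNAP-549-labelled MS2 coat protein from 0.7 or 1.5 nM, doubling to 3 µM, on Illumina sequencing-chip clusters where stalled E. coli RNA polymerase had transcribed the designs, without and then with constant ligand. The buffer was 100 mM Tris-HCl pH 7.5, 80 mM KCl, 4 mM MgCl2, BSA, DTT, yeast tRNA and Tween-20, and green signal was normalised to red-channel RNA signal and control-cluster median Fmax.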

[1] = designed as: OFF switch for flavin mononucleotide, no ligand
[2] = ligand present: flavin mononucleotide, designed as: OFF switch for flavin mononucleotide
[3] = designed as: ON switch for flavin mononucleotide, no ligand
[4] = ligand present: flavin mononucleotide, designed as: ON switch for flavin mononucleotide

“GUCAGCUCGUGAGGAUAUACAUGUGCUGGAUACAGCAUUAAAUUUUUCACAUGAGGAUCACCCAUGUAGAAGGCACGAGCUGAU” was tested. Which “apparent Kd” value [1] did it give?
Its value is 19.2 nM.

And the “apparent Kd” value [2]?
Its value is 49.6 nM.

How did the “apparent Kd” value [1] turn out when “UAAAAGUCAGGAUAUGCGAGAGAUUGAAGUGUGGCAAGGUAGCAGAAGGGACAUGAGGAUCACCCAUGUGUGGC” was run?
Its value is 52.4 nM.

What about the “apparent Kd” value [2] of the same sequence?
The value was 115 nM.

For “GAACUAAAGCAUAGCUUUAGUCGUACAUGAGGAUCACCCAUGUAGGAUAUGGUAGGCAUAGCUUACUAGAAGGAUAGAGUGAUC”, which “apparent Kd” value [1] is on record?
Its value is 294 nM.

What about the “apparent Kd” value [2] of the same sequence?
Its value is 82.4 nM.

Which results are given for “CGACACCGGGAGAAGGCCAGACGCCGGCGCCCAAUACAACUGAGCUUAUGGAGGAUAUCCCGACAUGAGGAUCACCCAUGUAUC”?
apparent Kd [3]: 35.5 nM; apparent Kd [4]: 10.8 nM

How did the “apparent Kd” value [1] turn out when “CUGGGAUAGUGGGAUAGGGUUGCCAGAAGGGUCUACAUGAGGAUCACCCAUGUGGGUCCGAGUGGACAGGAUAUGGCGUCCGUA” was run?
Its value is 12.6 nM.

And the “apparent Kd” value [2]?
The value was 45.3 nM.

For “CCACCCUGAGGAUAUCCACCCUGAUACAUGAGGAUCACCCAUGUUAAUGCCUGAGUUCCCGGAGAAGGCAGAUUCC”, which “apparent Kd” value [1] is on record?
The value was 40.5 nM.

And the “apparent Kd” value [2]?
Its value is 34.7 nM.

With “CCAGCCGUUCAAGGAUAUGACAUGAGGAUCACCCAUGUGAAGUCGAACAUUGAUGCACACCUUAGUCAGAAGGUGGAUGGGUCU” as the sequence, how does the “apparent Kd” value [1] read?
The value was 30.9 nM.

What about the “apparent Kd” value [2] of the same sequence?
The value was 96.5 nM.

Which “apparent Kd” value [1] does the source give for “UUUAUAUAGUAAGGAUAUGUAUUAUUUUUUACAACAGAAGGUACUGACAUGAGGAUCACCCAUGUUUUAGUGUGGGCAUGUAGU” here?
The value was 296 nM.

What about the “apparent Kd” value [2] of the same sequence?
The value was 364 nM.

“GAAGCAUGCAUUAACAUGAGGAUCACCCAUGUGAAAACACGUGAGGAUAUCGAUCUGAAGAAGAUCGAGAAGGCACCGUGCUAA” was tested. Which “apparent Kd” value [3] did it give?
The value was 8.87 nM.

And the “apparent Kd” value [4]?
Its value is 7.62 nM.

Which results are given for “AGAAAACAUGAGGAUCACCCAUGUGAGGAUAUCGAUGUCCAAAAAAAAGUGCGGGACUCGAGAAGGCACUUGGA”?
apparent Kd [1]: 28.6 nM; apparent Kd [2]: 37.6 nM

With “CCUAGUUGGUAAGGAUAUCCUACACUGUUCUGACCCGUGCAAGCUACAUGAGGAUCACCCAUGUGGGAGAAGGUGCGUCAACGU” as the sequence, how does the “apparent Kd” value [1] read?
Its value is 12.7 nM.

And the “apparent Kd” value [2]?
The value was 11.9 nM.

What does the source list for “UGUAAGAUGCAGAAGGUGUUAGCUAGAGCUACGACAUGAGGAUCACCCAUGUACUAGAAACAGUACAAGGAUAUGCAUCUUACU”?
apparent Kd [3]: 18 nM; apparent Kd [4]: 6.53 nM

What does the source list for “AUUAUACAUGAGGAUCACCCAUGUAAUUAAUUAAUUAAGAUCUAGGAUAUCAGCUCGAAUAGAGCUGAGAAGGAGAUCACAUGU”?
apparent Kd [3]: 31.7 nM; apparent Kd [4]: 18 nM

For “UUUACGUGAGGAUAUGCGAAUAGAACGUAAGACAUACAGACGCAGAAGGCACAUGAGGAUCACCCAUGUGAACC”, which “apparent Kd” value [1] is on record?
The value was 20.5 nM.

What about the “apparent Kd” value [2] of the same sequence?
The value was 41.4 nM.

With “GGUCGUCAAGUCAGGAUAUCGUAUAAUAGAUAUAACGAGAAGGGACAUGAGGAUCACCCAUGUCGUCUCAUCAG” as the sequence, how does the “apparent Kd” value [1] read?
Its value is 17.1 nM.

And the “apparent Kd” value [2]?
Its value is 23.7 nM.

For “GUACUACCCACAGAUAACUUAGCCAGAAGGGUCUACAUGAGGAUCACCCAUGUGGUCCAAAGUGGACAGGAUAUGGAAACGGUU”, which “apparent Kd” value [1] is on record?
The value was 139 nM.

And the “apparent Kd” value [2]?
The value was 12.2 nM.

How did the “apparent Kd” value [1] turn out when “AAAUUGGUAGAGGAUAUCGCACAGGAUUUACUGCGAGAAGGCUGCACAUGAGGAUCACCCAUGUUUUGUUGCGA” was run?
The value was 15.2 nM.

And the “apparent Kd” value [2]?
Its value is 18.1 nM.

How did the “apparent Kd” value [1] turn out when “GCUGCAUAGUCAGGAUAUGCAACAUAAUAUACAAAAUAGUAUAUUAUGACAUGAGGAUCACCCAUGUAGAAGGGACUGUGCAGU” was run?
Its value is 19.3 nM.

And the “apparent Kd” value [2]?
The value was 19.9 nM.

“UUGCUACAUGAGGAUCACCCAUGUCAGGAUAUAGUGUAUAGCGUGGAAGCUCUGUCGAUUAGAAGGGACUGUCU” was tested. Which “apparent Kd” value [1] did it give?
The value was 23.7 nM.

And the “apparent Kd” value [2]?
The value was 25.2 nM.

For “CUCGUGUUAGGAUAUGGAUAGCCGUUUGACGAGCGAGGGCACUAGAAGGAACAUGAGGAUCACCCAUGUAAAAA”, which “apparent Kd” value [1] is on record?
The value was 21.3 nM.

And the “apparent Kd” value [2]?
The value was 21.1 nM.

Which “apparent Kd” value [1] does the source give for “AUACCACGAGGAUAUCGUCUAUAAUACAUGAGGAUCACCCAUGUUAUAUCUGUAAUGUUUCGAGAAGGCGUUUGUU” here?
The value was 24.3 nM.

What about the “apparent Kd” value [2] of the same sequence?
Its value is 17.1 nM.

What does the source list for “GACCUGAGUAAUAAUGUAGAAAUACAUGAGGAUCACCCAUGUAAGGAUAUGCAGUGGAAUACACUGCAGAAGGUACAUCUCAGG”?
apparent Kd [1]: 16.6 nM; apparent Kd [2]: 29.6 nM

How did the “apparent Kd” value [1] turn out when “AAAAAGGUAGGAUAUACGAAAAAAAAGGGUAGAAAAAAAACACAUGAGGAUCACCCAUGUAGAAGGACCAAAAA” was run?
The value was 27.4 nM.

What about the “apparent Kd” value [2] of the same sequence?
The value was 63 nM.

Which results are given for “GCACGGCAUGUAGGAUAUCGAGCGCCGGGCGCUCGAGAAGGACAUGAGGAUCACCCAUGUAGUCUCAGUGAGAGACUGCUGUGC”?
apparent Kd [1]: 18.3 nM; apparent Kd [2]: 36.2 nM

Which “apparent Kd” value [1] does the source give for “GGCCCGCGCGUGAGGAUAUGCUGAUUCUAGGAUUAGCAGAAGGCACAUGAGGAUCACCCAUGUCCAACUUGUCU” here?
Its value is 28.6 nM.

And the “apparent Kd” value [2]?
The value was 36.1 nM.

Which results are given for “UGAGUGCGUGUUAGGAUAUGGUUUGGUGUUUCGGGCUAGAAGGGACAUGAGGAUCACCCAUGUAACUGGCGGGU”?
apparent Kd [1]: 53.3 nM; apparent Kd [2]: 51 nM

For “CAGUACUGAGGAUAUACAUGAGGAUCACCCAUGUGUUGCAGCUAGGAAACUAGCAAAAGUAGAAGGCAGUACUG”, which “apparent Kd” value [1] is on record?
The value was 10.7 nM.

And the “apparent Kd” value [2]?
The value was 21 nM.
